Assay results reported in ChEMBL document CHEMBL1132626 (J Med Chem, 1999).

Columns and labels:
[1] = target: T1, Prostaglandin G/H synthase 1 (Homo sapiens, UniProt P23219); format: tissue-based, Blood
[2] = system: Rattus norvegicus; assay: In vivo efficacy was evaluated using a carrageenan-induced rat paw edema model as ED50.; format: functional
How it was run: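 Male Sprague–Dawley rats (150–200 g) were fasted overnight and dosed po in vehicle (1% methocel or 5% Tween 80). After 1 h, baseline paw volume was measured by plethysmometry and 1% carrageenan in saline was injected subplantarly (500 µg/paw). Paw swelling was measured 3 h later and % inhibition calculated versus vehicle. ED50 used ≥4 dose points with 5 rats/group.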

[3] = target: T1, Prostaglandin G/H synthase 1
[4] = target: T2, Prostaglandin G/H synthase 2 (Homo sapiens, UniProt P35354); format: tissue-based, Blood
T2 sequence (P35354 whole entry): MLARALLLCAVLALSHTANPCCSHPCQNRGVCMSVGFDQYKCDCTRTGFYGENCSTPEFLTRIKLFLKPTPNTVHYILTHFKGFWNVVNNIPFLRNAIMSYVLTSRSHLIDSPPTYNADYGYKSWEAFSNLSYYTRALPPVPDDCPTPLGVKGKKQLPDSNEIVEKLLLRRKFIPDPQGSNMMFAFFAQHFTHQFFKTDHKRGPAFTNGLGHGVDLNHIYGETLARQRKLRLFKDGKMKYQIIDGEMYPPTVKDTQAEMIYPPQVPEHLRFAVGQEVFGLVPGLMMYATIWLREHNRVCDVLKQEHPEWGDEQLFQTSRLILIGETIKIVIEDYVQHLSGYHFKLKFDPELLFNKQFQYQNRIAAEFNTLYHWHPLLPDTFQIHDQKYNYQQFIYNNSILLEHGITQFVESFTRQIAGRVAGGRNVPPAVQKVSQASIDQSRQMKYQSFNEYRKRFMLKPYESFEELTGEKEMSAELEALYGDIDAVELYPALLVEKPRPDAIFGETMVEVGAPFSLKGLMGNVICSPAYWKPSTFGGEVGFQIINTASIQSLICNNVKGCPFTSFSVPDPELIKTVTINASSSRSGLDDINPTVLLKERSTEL

[5] = target: T2, Prostaglandin G/H synthase 2; format: cell-based, CHO
[6] = system: Rattus norvegicus; assay: Compound was tested for 10 days at 100 mg/kg/day in rats activity measured as Cr leakage; Clean; format: functional, organism-based
[7] = system: Rattus norvegicus; assay: In vivo efficacy was evaluated using a carrageenan-induced rat hyperalgesia model as ED50.; format: functional
How it was run: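 Male Sprague–Dawley rats (90–110 g) received intraplantar carrageenan (4.5 mg/paw). Compound was given orally 2 h after carrageenan. One hour later, the vocalization response to compression of the injected paw was measured with an algesiometer. ID50 was derived from at least four dose points.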

[8] = system: Rattus norvegicus; assay: In vivo efficacy was evaluated in adjuvant arthritis(21 day); format: functional; conditions: 504 h, read-out: ID50 (the source's name)
How it was run: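 Arthritis was induced in female Lewis rats (7 weeks, 144–172 g) by intradermal left hind footpad injection of 0.5 mg Mycobacterium butyricum in light mineral oil; 10 rats/group. Secondary-paw volume, body weight and radiographs were recorded on days 0, 14 and 21. Analysis used two-factor repeated-measures ANOVA with Dunnett's test.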

[9] = system: Rattus norvegicus; assay: In vivo efficacy was evaluated using a LPS-induced rat pyresis model as ED50.

T1 sequence (P23219 whole entry): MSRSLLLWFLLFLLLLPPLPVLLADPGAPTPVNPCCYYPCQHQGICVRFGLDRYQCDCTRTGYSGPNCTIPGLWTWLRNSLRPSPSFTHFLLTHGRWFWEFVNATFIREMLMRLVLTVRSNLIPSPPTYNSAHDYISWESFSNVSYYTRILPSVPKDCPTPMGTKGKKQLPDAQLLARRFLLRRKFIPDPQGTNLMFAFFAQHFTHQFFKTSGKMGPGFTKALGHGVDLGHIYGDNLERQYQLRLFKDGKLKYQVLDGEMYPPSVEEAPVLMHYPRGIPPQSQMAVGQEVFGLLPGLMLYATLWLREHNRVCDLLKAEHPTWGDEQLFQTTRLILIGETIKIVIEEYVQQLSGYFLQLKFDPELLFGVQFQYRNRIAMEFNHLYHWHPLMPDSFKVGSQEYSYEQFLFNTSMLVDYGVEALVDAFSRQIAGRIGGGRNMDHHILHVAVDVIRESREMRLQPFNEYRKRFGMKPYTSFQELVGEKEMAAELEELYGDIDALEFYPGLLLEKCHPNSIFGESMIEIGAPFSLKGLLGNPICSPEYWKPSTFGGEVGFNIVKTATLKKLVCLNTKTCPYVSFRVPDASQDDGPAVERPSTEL

| IC50 [1] [nM] | IC50 [3] [nM] | IC50 [4] [nM] | IC50 [5] [nM] | SMILES | ED50 [2] [mg/kg] | Cr leakage [6] | ED50 [7] [mg/kg] | ED50 [8] [mg/kg] | ED50 [9] [mg/kg] |
| --- | --- | --- | --- | --- | --- | --- | --- | --- | --- |
| > 100000 | > 100000 | – | – | CS(=O)(=O)c1ccc(C2=C(c3cncc(Cl)c3)C(=O)CC2)cc1 | 1.3 | – | – | – | – |
| 100 | 700 | 150 | 15 | CS(=O)(=O)c1ccc(C2=C(c3ccc(Cl)c(F)c3)C(=O)CC2)cc1 | – | – | – | – | – |
| 4100 | 3100 | – | 11 | CS(=O)(=O)c1ccc(C2=C(c3ccccc3)C(=O)CC2)cc1 | 10 | – | – | – | – |
| – | > 100000 | 5200 | 150 | CC(C)(C)C#CC1=C(c2ccc(S(C)(=O)=O)cc2)CCC1=O | – | – | – | – | – |
| 4100 | 5500 | 450 | 440 | Cc1ccncc1C1=C(c2ccc(S(C)(=O)=O)cc2)CCC1=O | – | – | – | – | – |
| – | 18000 | 470 | 630 | CS(=O)(=O)c1ccc(C2=C(c3cc(Br)ccn3)C(=O)CC2)cc1 | – | – | – | – | – |
| – | 6600 | 340 | 14 | CS(=O)(=O)c1ccc(C2=C(c3cccc(F)c3)C(=O)CC2)cc1 | 6.4 | – | – | – | – |
| – | > 100000 | 1700 | 300 | CS(=O)(=O)c1ccc(C2=C(c3cncc(Br)c3)C(=O)CC2)cc1 | – | – | – | – | – |
| 73000 | 34000 | 640 | 170 | CS(=O)(=O)c1ccc(C2=C(c3cccnc3)C(=O)CC2)cc1 | 1.7 | Clean | 0.7 | 0.6 | 0.7 |
| 3200 | 1700 | 210 | 14 | CS(=O)(=O)c1ccc(C2=C(c3ccc(F)c(F)c3)C(=O)CC2)cc1 | – | – | – | – | – |
| – | – | 640 | 6 | CS(=O)(=O)c1ccc(C2=C(C#Cc3ccccc3)C(=O)CC2)cc1 | – | – | – | – | – |
| – | 100 | 80 | 14 | CS(=O)(=O)c1ccc(C2=C(c3cc4ccccc4s3)C(=O)CC2)cc1 | – | – | – | – | – |
| 3700 | 500 | 80 | 19 | CS(=O)(=O)c1ccc(C2=C(c3ccc(F)cc3)C(=O)CC2)cc1 | 3 | – | – | – | – |
| – | 2500 | 930 | 6 | CS(=O)(=O)c1ccc(C2=C(c3cc(Cl)c(Cl)c(Cl)c3)C(=O)CC2)cc1 | – | – | – | – | – |
| – | 60 | 90 | 150 | COc1ccncc1C1=C(c2ccc(S(C)(=O)=O)cc2)CCC1=O | – | – | – | – | – |
| – | 300 | 90 | 9 | CS(=O)(=O)c1ccc(C2=C(c3ccc(F)c(Cl)c3)C(=O)CC2)cc1 | – | – | – | – | – |
| 94000 | 2700 | 1100 | 17 | CS(=O)(=O)c1ccc(C2=C(Oc3cc(F)cc(F)c3)C(=O)CC2)cc1 | 6.6 | – | – | – | – |
| – | > 10000 | 9800 | 1530 | CS(=O)(=O)c1ccc(C2=C(c3ccccn3)C(=O)CC2)cc1 | – | – | – | – | – |
| 27000 | – | 500 | 175 | CS(=O)(=O)c1ccc(C2=C(/C=C/c3ccc(F)cc3)C(=O)CC2)cc1 | > 10 | – | – | – | – |
| 61000 | – | 620 | 15 | CS(=O)(=O)c1ccc(C2=C(c3cc(F)cc(F)c3)C(=O)CC2)cc1 | 2.6 | Clean | 3 | 4 | 0.8 |
| – | – | – | – | CS(=O)(=O)c1ccc(C2=C(c3ccccc3)C(=O)OC2)cc1 [ROFECOXIB] | 1.7 | – | – | – | – |
| – | – | – | – | Cc1ccc(-c2cc(C(F)(F)F)nn2-c2ccc(S(N)(=O)=O)cc2)cc1 [CELECOXIB] | 3.2 | – | – | – | – |
| > 100000 | 9200 | 280 | 14 | CS(=O)(=O)c1ccc(C2=C(c3cc(Cl)cc(Cl)c3)C(=O)CC2)cc1 | > 10 | – | – | – | – |

| SMILES | IC50 [1] [nM] | IC50 [3] [nM] | IC50 [4] [nM] | IC50 [5] [nM] | ED50 [2] [mg/kg] | Cr leakage [6] | ED50 [7] [mg/kg] | ED50 [8] [mg/kg] | ED50 [9] [mg/kg] |
| --- | --- | --- | --- | --- | --- | --- | --- | --- | --- |
| CS(=O)(=O)c1ccc(C2=C(c3cc(Cl)ccn3)C(=O)CC2)cc1 | 34000 | 27000 | 520 | 190 | 2.5 | – | – | – | – |
